Screens: PubChem BioAssay, Johns Hopkins Ion Channel Center
Only some compounds are listed: those with a hit (about 3.1% of all), similar ones and a draw of the others.
KCNK9 inh: human KCNK9 channel inhibition; HEK293 KCNK9, FluxOR thallium flux fluorescence; active compounds read low; Q9NPC2; 310,000 tested, 1.2% active; B-score at 10 µM; AID 488922;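 active = ratio B-score over 3 SD below the library mean, with starting fluorescence within 5 SD of its mean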;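 also: negative B-score means less thallium flux so channel inhibition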
hERG protect: shields human hERG channel from block by proarrhythmic agents; activation (rescue from dofetilide block), less the hit threshold, % at 10 µM; Q12809; CHO-hERG, FluxOR thallium flux, dofetilide IC70 present; 310,000 tested, 0.51% active;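 active = activation above the mean of controls blocked by dofetilide plus 5 SD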;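 also: thallium influx through hERG after potassium depolarization seen as dye fluorescence rise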
KCNQ1 act: human KCNQ1 channel potentiation or activation. 310,000 tested, 0.35% active. CHO-K1 KCNQ1, thallium flux FluxOR fluorescence; active compounds read high. P51787. B-score at 10 µM;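 active = fluorescence ratio B-score, a plate-corrected score, at least three library SD, with initial intensity B-score within 5 SD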
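Test system: CHO-K1 cells stably expressing KCNQ1 / Medium: assay buffer / Also added: depolarizing K+/Tl+ stimulus, K2SO4 and Tl2SO4 each 12.5 mM in 5x stock / Incubation: 90 min dye loading and 20 min compound exposure, both at room temperature / Signal: thallium influx via FluxOR fluorescence, kinetic imaging / Evaluation: B score of baseline-normalized fluorescence ratio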
KCNK3 block: human KCNK3 channel inhibition, primary screen; O14649; CHO-KCNK3 thallium flux, FluxOR fluorescence; active compounds read low; B-score at 10 µM; 340,000 tested, 0.84% active; AID 602410;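 active = B-score under library mean minus 4 SD, starting fluorescence ratio at most library mean plus 5 SD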;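 also: more negative B-score means stronger inhibition of thallium flux through KCNK3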
Target sequence (O14649 whole entry, looked up): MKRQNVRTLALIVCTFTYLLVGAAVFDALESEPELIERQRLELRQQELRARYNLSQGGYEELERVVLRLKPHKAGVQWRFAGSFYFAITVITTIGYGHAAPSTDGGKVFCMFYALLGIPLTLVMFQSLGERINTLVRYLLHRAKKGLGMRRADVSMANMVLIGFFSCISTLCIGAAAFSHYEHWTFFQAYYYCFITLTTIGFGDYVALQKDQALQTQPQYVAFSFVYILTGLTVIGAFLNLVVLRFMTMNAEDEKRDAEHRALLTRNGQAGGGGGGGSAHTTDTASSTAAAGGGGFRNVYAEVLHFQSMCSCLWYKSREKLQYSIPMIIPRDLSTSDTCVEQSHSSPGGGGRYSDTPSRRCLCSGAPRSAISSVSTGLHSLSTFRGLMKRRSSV
KCNQ1 block: inhibitors of human KCNQ1 potassium channel | P51787 | CHO-K1 KCNQ1, FluxOR thallium flux fluorescence; active compounds read high | B-score at 10 µM | 310,000 tested, 1.3% active;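 active = compounds whose thallium flux B-score, printed positive for inhibition, exceeds three library SD while starting fluorescence stays within three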;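 also: channel opened by potassium depolarization with thallium stimulus after 20 min compound exposure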
KCNK9 inh conf: human KCNK9 inhibitor confirmation. shares compounds with KCNK9 inh. 4,900 tested, 43% active. HEK293 KCNK9 cells, FluxOR thallium flux fluorescence. inhibition, % at 10 µM. AID 492992;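 active = thallium signal inhibited by more than 5 SD of the compound-free buffer control wells, on both duplicate plates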;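 also: 0% = assay buffer control wells without compound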
Kir21 sel: tests whether KCNK9 modulators also affect mouse Kir2.1. shares compounds with KCNK9 inh. Kir2.1 cells, FluxOR thallium flux fluorescence. inhibition, % at 10 µM. 4,900 tested, 4% active. AID 492993;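 active = thallium signal drop more than 5 SD beyond the mean of the no-compound control wells, seen in both duplicate plates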;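 also: signal is fluorescence rise after thallium addition divided by baseline fluorescence; plate controls were assay buffer only for no effect and full block by chlorpromazine control for full effect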
KCNK9 uninduced: second counter-screen for KCNK9 modulators: effect in non-induced cells; 4,900 tested, 40% active; inhibition, % at 10 µM; AID 492997; non-induced KCNK9-HEK293, FluxOR thallium flux; shares compounds with KCNK9 inh;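 active = thallium signal drop beyond 5 SD of the untreated control mean, on both duplicate plates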;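 also: plate controls were buffer only IC0 wells for no effect and SID17386958 at its maximal inhibitory level for full effect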
Active calls of the source: *; i = inactive; x = no result shown.

SMILES	KCNK9 inh	hERG protect	KCNQ1 act	KCNK3 block	KCNQ1 block	KCNK9 inh conf	Kir21 sel	KCNK9 uninduced
Cc1nn(C)cc1/C=N\NC(=O)c1ccc2c(c1)c(C)c(C)n2Cc1ccccc1	-19*	1	i	i	i	64%*	i	40%*
COc1ccc(-c2csc(NC(=S)NC(=O)c3ccc(S(=O)(=O)N(C)C)cc3)n2)cc1OC	i	-8	i	i	i	x	x	x
COc1ccc(-c2nn(-c3ccccc3F)cc2CNCCn2nc(C)cc2C)cc1	i	-16	i	i	i	i	i	i
COCC(=O)Nc1ccc2c(c1)OCC(=O)N2Cc1ccc(C)cc1	i	-14	i	i	i	x	x	x
CCCn1c(/C=N/Nc2nc3ccccc3[nH]2)nc2ccccc21	x	x	x	i	x	x	x	x
Brc1ccc(N/N=C(/N=Nc2nn[nH]n2)c2ccccc2)cc1	i	-7	i	i	12*	i	i	i
O=C(COc1ccc2c(c1)CCC2)N1CCN(c2cccc(C(F)(F)F)c2)CC1	i	-4	i	i	i	i	i	i
S=C(Nc1ccc(Oc2ccccc2)cc1)NC1CCCC1	i	-5	i	i	i	x	x	x
COc1cccc(/C=N/Nc2nc(Nc3ccccc3)nc(-n3nc(C)cc3C)n2)c1O	-10*	-13	i	i	i	43%*	i	24%*
COC(=O)c1cc(=O)n(CCc2ccccc2)c(=Nc2ccc(F)cc2)s1	-10*	-15	i	i	8*	35%*	i	34%*
CCOP(=O)(OCC)c1nc(-c2ccc(C)cc2)oc1N1CCOCC1	i	-3	i	i	i	x	x	x
COc1cc(N)c(Cl)cc1C(=O)OCC(=O)N1CCCCCC1	x	x	x	i	x	x	x	x
CCCCCn1c(=O)[nH]c2cc(C(=O)NCCc3ccc(OC)c(OC)c3)ccc2c1=O	i	-14	i	i	i	x	x	x
Cc1cccc(C)c1NC(=O)C(NC=O)c1ccc(Cl)cc1 (centres undefined)	i	-7	i	i	i	x	x	x
CN(C)C(CNC(=O)c1cccc(S(=O)(=O)N2CCN(c3ccc(F)cc3)CC2)c1)c1ccccc1 (centres undefined)	x	x	x	i	x	x	x	x
O=C(Nc1ccc(F)cc1F)C1CCN(C(=O)c2ccc(Br)cc2)CC1	i	-7	i	i	i	x	x	x
CCOC(=O)CN(C(=O)COc1nc(-c2ccccc2)cc(C)c1C#N)c1ccccc1C	i	-11	i	i	i	i	i	i
CCOC(OCC)c1cc2ccccc2cn1	x	x	x	i	x	x	x	x
Cc1ccccc1NC1=C(C(=O)c2ccccc2)N(C)S(=O)(=O)c2ccccc21	-12*	-11	i	-9*	i	32%*	i	38%*
COc1ccc(NC(=O)c2oc3ccccc3c2NC(=O)c2ccco2)cc1	-9.1*	-1	i	i	i	i	i	i
COc1ccc(CNCCc2ccccc2)cc1OCC(N)=O	i	-6	i	i	i	x	x	x
CCN(N=Nc1cccc([N+](=O)[O-])c1)c1cccc([N+](=O)[O-])c1	-11*	-11	i	i	i	59%*	i	40%*
CCN(CC)c1ccc(/C=C2\C(=N)N3N=C(CC(=O)N4CCOCC4)SC3=NC2=O)cc1	i	-9	i	i	i	x	x	x
COC(=O)c1cc2occc2n1Cc1nc(-c2cccc(Cl)c2)oc1C	-9.3*	-9	i	i	i	i	i	24%*
Cc1ccc(OCCCOc2cccc3cccnc23)cc1C	i	-9	i	i	i	i	i	i
SMILES	KCNK9 inh	hERG protect	KCNQ1 act	KCNK3 block	KCNQ1 block	KCNK9 inh conf	Kir21 sel	KCNK9 uninduced
Fc1ccc(N2N=C(c3cccs3)CC2c2ccccc2)cc1 (centres undefined)	-11*	-13	i	i	i	50%*	i	45%*
CCOc1ccc(CNC(=O)c2ccc3c(c2)N(CC)CCS3)cc1	i	-8	i	i	i	x	x	x
COCCNS(=O)(=O)c1cc2[nH]c3c(c2cc1C)C(=O)CC(C)(C)C3	i	-1	i	i	i	x	x	x
Cc1cc(/C=C2\C(=N)N3N=C(S(C)(=O)=O)SC3=NC2=O)c(C)n1Cc1ccccc1	i	-5	i	i	i	i	i	i
Cc1ccc(/C=N/NC(=O)CSc2nc3ccccc3[nH]2)o1	i	-10	i	i	i	x	x	x
CCOC(=O)c1sc(-c2ccc(OC)cc2)cc1NC(C)=O	i	-2	i	i	i	i	i	i
C(=C\n1nnc2ccccc21)/c1ccc[nH]1	i	1	i	i	i	x	x	x
COc1ccc(N2CC(C)Cn3c2nc2c3c(=O)n(Cc3ccc(F)cc3)c(=O)n2C)c(OC)c1 (centres undefined)	i	-6	i	i	i	x	x	x
O=C(c1cccc(C(F)(F)F)c1)C1CCCN(Cc2cccn2-c2ncccn2)C1 (centres undefined)	i	-24	i	i	i	i	i	i
CC1CN(C(=O)Cn2cc(SCC(=O)N3CCOCC3)c3ccccc32)CC(C)O1 (centres undefined)	i	-10	i	i	i	x	x	x
CC(OC(=O)c1cccc(S(=O)(=O)N2CCOCC2)c1)C(=O)NC1CCCCC1C (centres undefined)	x	x	x	i	x	x	x	x
O=[N+]([O-])c1ccccc1C(O)Cc1ccccn1 (centres undefined)	x	x	x	i	x	x	x	x
CC(C)c1ccc(CNCCCSc2ncccn2)cc1	i	-14	i	i	i	x	x	x
CCOC(=O)CN(C(=O)COc1nc(-c2ccccc2)cc(C)c1C#N)c1ccccc1	i	-10	i	i	i	x	x	x
COc1cc(NC(=O)C2CCCN(S(=O)(=O)c3cccc4nsnc34)C2)cc(OC)c1 (centres undefined)	i	-8	i	i	i	i	i	i
Cc1ccc(NC(=S)NC(=O)c2ccc(F)cc2)cc1S(=O)(=O)Nc1cccc(Cl)c1	i	-14	i	i	i	x	x	x
CCN(C(=O)COc1cc(=O)n(C)c2ccccc12)c1cccc(Cl)c1	i	-10	i	i	i	i	i	i
